The text below walks through data of ChEMBL document CHEMBL2176974, “A bactericidal guanidinomethyl biaryl that alters the dynamics of bacterial FtsZ polymerization” (J Med Chem, 2012).

≈ marks a conversion by molar mass, not a printed value. Calls of active or inactive are those of the source. The calls are words filed in the database; no cut-off is given here.

Assay [1] has as its system Klebsiella pneumoniae. As to the kind of experiment: Antimicrobial activity against Klebsiella pneumoniae ATCC 13883 incubated for 24 hrs by broth microdilution method. Format: functional. The note with it: ATCC 13883, 24 h. In short, it runs like this: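 CLSI broth microdilution. Log-phase bacteria at 10⁵ CFU/mL were added to 2-fold serial dilutions (64 to 0.016 μg/mL) in cation-adjusted Mueller-Hinton broth. Plates were incubated aerobically for 24 h at 37 °C and growth was read as OD600. MIC is the lowest concentration giving 90% growth inhibition.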

In assay [2] the test system is Staphylococcus aureus. As to the kind of experiment: microbe, parasite or virus in culture. Format: functional. The note with it: ATCC 33591, 24 h.
The target of assay [3] is Cell division protein FtsZ (Staphylococcus aureus, UniProt P0A031, G196A). As to the kind of experiment: Binding affinity to Staphylococcus aureus FtsZ G196A mutant expressed in Escherichia coli BL21 (DE3) at 25 degC by fluorescence anisotropy assay.
In assay [4] the target is Cell division protein FtsZ (Staphylococcus aureus, UniProt P0A031, E185A). As to the kind of experiment: Binding affinity to Staphylococcus aureus FtsZ E185A mutant expressed in Escherichia coli BL21 (DE3) at 25 degC by fluorescence anisotropy assay. In short, it runs like this:
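Purified SaFtsZ mutant protein (0–25 μM) mixed with 5 μM compound in 50 mM Tris·HCl pH 7.4, 50 mM KCl, 2 mM magnesium acetate. After 5 min at 25 °C, steady-state fluorescence anisotropy read at excitation 245 / emission 318 nm, G-factor corrected, triplicate. Kd from nonlinear least-squares fit.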

In assay [5] the target is T1, Cell division protein FtsZ (Staphylococcus aureus) (UniProt P0A031).
T1 sequence (whole entry): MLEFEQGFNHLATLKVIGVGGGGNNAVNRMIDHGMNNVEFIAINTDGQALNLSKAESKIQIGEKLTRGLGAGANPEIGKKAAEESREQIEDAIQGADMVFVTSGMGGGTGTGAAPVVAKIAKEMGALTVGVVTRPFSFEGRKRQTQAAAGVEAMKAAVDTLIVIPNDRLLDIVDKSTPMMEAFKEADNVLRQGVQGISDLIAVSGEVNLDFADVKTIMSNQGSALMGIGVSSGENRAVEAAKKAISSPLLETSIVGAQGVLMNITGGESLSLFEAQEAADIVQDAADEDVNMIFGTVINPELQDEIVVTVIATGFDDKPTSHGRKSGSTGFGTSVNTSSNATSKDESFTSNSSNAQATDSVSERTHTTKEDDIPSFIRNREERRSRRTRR
As to the kind of experiment: Binding affinity to Staphylococcus aureus FtsZ expressed in Escherichia coli BL21 (DE3) at 40 uM by fluorescence anisotropy BoGTPgammaS competition assay. Put shortly:
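Competition: 1 μM BODIPY-GTPγS with 0 or 5 μM SaFtsZ and compound at 0–40 μM in 50 mM Tris·HCl pH 7.4, 50 mM KCl, 2 mM magnesium acetate. After 5 min at 25 °C, anisotropy read at excitation 488 / emission 510 nm, 4 nm bandwidths, triplicate. Unlabeled GTP used as the positive control.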

Assay [6] concerns the target T2, Cell division protein FtsZ (Escherichia coli K-12) (UniProt P0A9A6).
T2 sequence (whole entry): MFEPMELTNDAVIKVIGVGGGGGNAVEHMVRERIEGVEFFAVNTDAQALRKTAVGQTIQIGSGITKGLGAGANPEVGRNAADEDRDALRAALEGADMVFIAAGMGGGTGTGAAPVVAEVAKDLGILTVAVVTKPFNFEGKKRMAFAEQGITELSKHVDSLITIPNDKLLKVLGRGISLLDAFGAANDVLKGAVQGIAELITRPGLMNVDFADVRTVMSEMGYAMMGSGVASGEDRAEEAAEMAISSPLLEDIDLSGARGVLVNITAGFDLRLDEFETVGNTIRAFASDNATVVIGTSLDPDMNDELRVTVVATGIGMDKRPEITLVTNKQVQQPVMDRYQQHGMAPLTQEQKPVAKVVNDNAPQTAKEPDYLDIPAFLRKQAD
As to the kind of experiment: Stimulation of Escherichia coli FtsZ assembly at 20 ug/mL by transmission electron microscopy. In short, it runs like this:
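EcFtsZ was polymerized with 20 μg/mL compound (10 μM protein, 1 mM GTP, 10 mM CaCl₂, Tris/KCl/Mg acetate buffer pH 7.4). The reaction was diluted 1:10 in polymerization buffer at room temperature and applied to glow-discharged Formvar/carbon copper grids. Grids were negatively stained 1 min with 1% phosphotungstic acid and imaged by TEM at 80 kV.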

For assay [7], the system named is Enterococcus faecalis. As to the kind of experiment: Stimulation of Enterococcus faecalis FtsZ self-polymerization by microtiter plate-based light scattering assay.
The target in assay [8] is T3, Cell division protein FtsZ (Staphylococcus aureus, UniProt P0A031).
T3 sequence (P0A031 whole entry): T1 sequence (whole entry)
As to the kind of experiment: Binding affinity to Staphylococcus aureus FtsZ expressed in Escherichia coli BL21 (DE3) at 25 degC by fluorescence anisotropy assay. The note with it: read-out: Kd. In short, it runs like this: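 Intrinsic compound fluorescence anisotropy. Compound at 5 μM was titrated with 0–25 μM FtsZ in 50 mM Tris·HCl pH 7.4, 50 mM KCl, 2 mM magnesium acetate. Samples were incubated 5 min at 25 °C, excited at 245 nm with emission at 318 nm, and G-corrected. Runs were in triplicate and averaged. Kd was obtained by nonlinear least-squares fit. SaFtsZ was expressed in E. coli BL21(DE3) and purified by ammonium sulfate, MonoQ and Superdex-200.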

Assay [9] concerns Staphylococcus aureus. As to the kind of experiment: Bactericidal activity against methicillin-sensitive Staphylococcus aureus 8325-4 at 8 times MIC measured 2 hrs post dose for 24 hrs assessed as log reduction in bacterial CFU by time kill study. Format: functional. In short, it runs like this:
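Exponentially growing S. aureus 8325-4 was diluted in CAMH broth to 10⁵–10⁶ CFU/mL. […] Samples taken at 2, 4 and 6 h were pelleted or diluted, then plated on TSA. Colonies were counted after 24 h at 37 °C. Points are the mean of two independent measurements.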

The target of assay [10] is T4, Cell division protein FtsZ (Escherichia coli K-12, UniProt P0A9A6).
T4 sequence (P0A9A6 whole entry): T2 sequence (whole entry)
As to the kind of experiment: Binding affinity to Escherichia coli FtsZ at 25 degC by fluorescence anisotropy assay. The note with it: read-out: Kd.

Assay [11] can be described thus: Binding affinity to Enterococcus faecalis FtsZ at 25 degC by fluorescence anisotropy assay. The note with it: read-out: Kd.

Consider `CC(C)(C)c1ccc(-c2cccc(CNC(=N)N)c2)cc1`, for which the MIC amounted to 32 µg/mL (≈ 114 µM) in assay [1] and 1 µg/mL (≈ 3.55 µM) in assay [2]. For the same molecule, the Kd in assay [3] turned out to be 5 µM; in assay [4] it was 38.3 µM; in assay [8], 3.5 µM; in assay [10] it was 3.8 µM; in [11], 21.8 µM. The result in assay [5] was inactive. In addition, the result in [6] was Active. For the same molecule, in [7], the Activity result was “Dose-dependent effect”. The FC in assay [9] is 3.
